Reference: publication PMC3366067 (Blood Cancer Journal, 2012)

Experiments:
SET-2 xenografts = test: Subcutaneous SET-2 model of megakaryoblastic leukemia; type: in vivo, mouse; conditions: d18
Outline: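 Female SCID-beige mice (9 weeks; n=12 per group) were implanted s.c. with 5 × 10^6 SET-2 cells in Matrigel. From d33 post-implantation, they were dosed orally for 19 days (d0–d18), with separate doses at least 8 h apart. Tumor volume was measured by caliper as (w²×l)/2, and tumors were weighed at the end. Synergy was assessed by Clarke's CI, with <0 counted as synergy. Statistics used ANOVA/Dunnett.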

MOLM-13 s.c. xenografts = test: Subcutaneous MOLM-13 xenograft model; type: in vivo, mouse; conditions: for reduction in tumor weight: d7
Outline: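 Female SCID mice (n=12 per group) were given 5 × 10^6 MOLM-13 cells s.c. with Matrigel. Treatment started on d11 and ran 8 days, all oral: 50 mg/kg pacritinib daily in the evenings and 75 mg/kg pracinostat every other day. On the last day, tumors were excised and weighed. Metastases to lungs, breast fat-pad and lymph nodes were counted. Statistics used ANOVA/Dunnett.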

[1] = Pharmacokinetic analysis of pracinostat and pacritinib in plasma; type: in vivo, mouse; conditions: d14 vs d1
pSTAT5 in SET-2 tumors = test: pSTAT5 levels in SET-2 tumors after chronic treatment; type: in vivo, mouse; conditions: end of study
Outline: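 SET-2 s.c. tumors came from female SCID-beige mice dosed orally d0–d18. They were excised on the last treatment day, 3 h post-dose, and lysed. pSTAT5 was measured by western blot and compared with vehicle-treated animals.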

[2] = test system: pFLT3, FLT3 in MOLM-13 tumors; test: Western blot analysis of MOLM-13 tumors; type: in vivo, mouse; conditions: chronic treatment with pacritinib alone, d7
[3] = test system: IL-6, IP-10, KC and MIP-1α; test: Plasma cytokine/chemokine analysis in SET-2 tumor-bearing mice; type: in vivo, mouse
Outline: (§1)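 Plasma came from female SCID-beige mice bearing s.c. SET-2 tumors (5 × 10^6 cells) that had been dosed orally with the test compounds in the efficacy study. It was collected on d18, 3 h post-dose. A Luminex 32-plex mouse cytokine/chemokine panel measured the analytes. Comparators were uninoculated naive mice and vehicle-treated tumor-bearing mice.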

MCP-1 = test: as above; type: in vivo, mouse; conditions: d18
Outline: as §1

[4] = Toxicokinetic studies in mice, single agent; type: in vivo; conditions: data not shown
[5] = test system: pJAK2, JAK2, pSTAT5 and STAT5 in JAK2 wt 32D cells; test: Western blot of JAK-STAT signaling; type: cell-based, murine; conditions: 125–500 nM for 24 h
Outline: (§2)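 Cells were treated with test compound at 125–500 nM for 24 h, then lysed. Western blots of 25 μg total lysate were probed for pJAK2 (Y1007/1008), JAK2, pSTAT5 (Y694) and STAT5. JAK2V617F lines were compared with JAK2 wt lines.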

HL-60 = test: Cell proliferation assay and in vitro synergy; type: cell-based; conditions: Homo sapiens, HL-60, 48 h, read-out: IC50 on cell proliferation
Outline: (§3)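 Cells were seeded at a predetermined optimal density in log phase and rested 2 h before treatment. They were then exposed for 48 h to test compound in 9 serial-dilution steps from 10 μM to 1.5 nM, with 0.1% solvent. Viability was read by CellTiter-Glo luminescence. At least three independent experiments were run in triplicate, and IC50 came from curve fitting.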

[6] = test system: HL-60 cells engrafted orthotopically; test: Orthotopic AML model; type: in vivo, mouse
Outline: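 Female SCID mice (n=6 per group) received 1 × 10^7 HL-60 cells i.v. in 100 μl serum-free medium. From d30, once disease was established, they were dosed with 125 mg/kg test compound thrice weekly by oral gavage at 10 ml/kg. Paralysis symptoms were scored. Blood counts were taken from tail blood with a hematology analyzer and compared with age-matched uninoculated SCID mice. Statistics used ANOVA/Bonferroni.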

[7] = test system: pJAK2, JAK2, pSTAT5 and STAT5 in JAK2^V617F mutant cells (HEL92.1.7 and SET-2); test: Western blot of JAK-STAT signaling; type: cell-based, human; conditions: 125–500 nM for 24 h
Outline: as §2

[8] = test system: pFLT3 (Y591) in MOLM-13 cells (FLT3-ITD); test: Western blot of FLT3 signaling; type: cell-based, human; conditions: 500 nM, 24 h
Outline: (§4)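 Cells were treated with test compound at graded concentrations for 24 h, then lysed. Western blots loaded 50 μg total lysate for pFLT3 (Y591) and FLT3, and 25 μg for the other proteins. Other antibodies were pSTAT5 (Y694) and STAT5. FLT3-ITD lines were compared with wt-FLT3 RS4;11 cells.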

HEL92.1.7 xenografts = test: Subcutaneous HEL92.1.7 xenograft model; type: in vivo, mouse; conditions: HEL92.1.7 model, 75 or 125 mg/kg every other day for 17 days
Outline: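 Female BALB/c nude mice (8–10 weeks; n=5 per group) were implanted s.c. in the right flank with 5 × 10^6 HEL92.1.7 cells in serum-free medium mixed 1:1 with Matrigel. From d18, they were dosed by oral gavage (10 ml/kg) at 75 or 125 mg/kg every other day for 17 days. Tumor volume was measured by caliper as (w²×l)/2.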

[9] = test system: panel of 11 AML cell lines; test: Cell proliferation assay; type: cell-based; conditions: Homo sapiens, 48 h, read-out: IC50 on cell proliferation
Outline: as §3

[10] = test system: pFLT3, FLT3 and pSTAT5 in RS4;11 cells (wt FLT3); test: Western blot of FLT3 signaling; type: cell-based, human; conditions: RS4;11, 24 h, compared with FLT3-ITD cell lines
Outline: as §4

[11] = test system: pJAK2, JAK2, pSTAT5 and STAT5 in JAK2 wt KARPAS 1106-P cells; test: Western blot of JAK-STAT signaling; type: cell-based; conditions: data not shown
Outline: as §2

[12] = test system: pFLT3 (Y591) in MV4-11 cells (FLT3-ITD); test: Western blot of FLT3 signaling; type: cell-based, human; conditions: 500 nM, 24 h
Outline: as §4

MV4-11 xenografts = test: Subcutaneous MV4-11 xenograft model; type: in vivo, mouse
Outline: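 Female BALB/c nude mice (8–10 weeks; n=10 per group) were implanted s.c. in the right flank with 1 × 10^7 MV4-11 cells in serum-free medium mixed 1:1 with Matrigel. From d9, they received 25 or 50 mg/kg per day by oral gavage (10 ml/kg) for 21 days. Tumor volume was measured by caliper as (w²×l)/2. Statistics used ANOVA/Bonferroni.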

[13] = pacritinib 150 mg/kg twice daily

C1=C/COCc2cc(ccc2OCCN2CCCC2)Nc2nccc(n2)-c2cccc(c2)COC/1 [pacritinib]
TGI (tumor volume) (SET-2 xenografts; [13]): 61% | TGI on the basis of tumor weight (SET-2 xenografts; [13]): 47% | reduction in tumor weight (MOLM-13 s.c. xenografts; pacritinib 50 mg/kg daily): 14.7% | reduction of metastatic incidences (MOLM-13 s.c. xenografts; single-agent pacritinib): 60% | increase in AUC after chronic dosing in combination ([1]; pacritinib): approximately four-fold | increase in Cmax after chronic dosing in combination ([1]; pacritinib): approximately two-fold | decrease of pSTAT5 levels in tumors (pSTAT5 in SET-2 tumors; pacritinib 150 mg/kg twice daily, 3 h post dose): about 50% | total levels of FLT3 in tumors [2]: increased expression total levels of FLT3 significantly | plasma IL-6, IP-10, KC and MIP-1α ([3]; single-agent pacritinib): normalization | reduction of plasma MCP-1 levels (MCP-1; pacritinib single agent): 10% | increase in exposure following repeated dosing [4]: two-fold

CCCCc1nc2cc(/C=C/C(=O)NO)ccc2n1CCN(CC)CC [pracinostat]
TGI on the basis of tumor weight (SET-2 xenografts; pracinostat 75 mg/kg q.o.d): 42.5% | pJAK2, JAK2, pSTAT5 and STAT5 protein levels [5]: remained unaffected | reduction in tumor weight (MOLM-13 s.c. xenografts; pracinostat 75 mg/kg q.o.d): 19.2% | reduction of metastatic incidences (MOLM-13 s.c. xenografts; single-agent pracinostat): 50% | IC50 (HL-60): 70 nM | numbers of platelets ([6]; 125 mg/kg thrice weekly): without significantly reducing | delay of the disease onset ([6]; 125 mg/kg thrice weekly from d30): 17 days | blood counts (white blood counts, lymphocyte counts) ([6]; 125 mg/kg thrice weekly, d15 of the study): normalizing blood counts to the levels of disease-free mice | reduction of death caused by progressive AML ([6]; 125 mg/kg thrice weekly, study d24): 50% | pharmacokinetic parameters after 14 days of co-administration with pacritinib ([1]; pracinostat): similar | pJAK2 (Y1007/08) and pSTAT5 (Y694) levels, total JAK2 and STAT5 protein [7]: decreased | pFLT3 (Y591) level [8]: near-total ablation | maximum body weight loss (HEL92.1.7 xenografts): 4.7% | pSTAT5 levels in tumors compared with vehicle treated animals (pSTAT5 in SET-2 tumors; pracinostat 75 mg/kg every other day): increased pSTAT5 levels | plasma IL-6, IP-10, KC and MIP-1α ([3]; single-agent pracinostat): normalization | IC50 [9]: 70 to 560 nM | levels of pFLT3 and FLT3, and pSTAT5 [10]: reduced, but to a lesser extent | pJAK2, JAK2, pSTAT5 and STAT5 protein levels [11]: remained unaffected | pFLT3 (Y591) level [12]: near-total ablation | reduction of plasma MCP-1 levels (MCP-1; pracinostat single agent): 40% | Complete tumor regression at the end of the treatment (MV4-11 xenografts; 50 mg/kg per day for 21 days): 6 out of 10 | maximum body weight loss (MV4-11 xenografts; MV4-11 model, 25 or 50 mg/kg per day for 21 days): 7%
